Data set [1] can be described thus: Stability in FaSSiF at pH 6.5 at 37 °C incubated for 4 hrs.
The nature of data set [2]: AUC (0 to infinity) in jugular vein of portal vein-cannulated beagle dog at 10 mg/kg, po by LC-MS/MS method. In kind it is ADME, organism-based, Canis lupus familiaris. The arrangement: dose 10 mg/kg, time infinity, route oral. The method in brief:
(§1)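 Portal vein-cannulated dogs received the prodrugs orally at doses normalized to 10 mg/kg of the parent molecule. Prodrug and parent concentrations were determined in plasma collected from the portal and jugular veins, and AUC was derived for each analyte at each site.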

Data set [3] deals with Canis familiaris. The experiment in a line: AUC (0 to infinity) in beagle dog assessed as c(1R,2S,5R)-8'-(3-chloro-4-fluorobenzyl)-6'-hydroxy-1-(hydroxymethyl)-2'-methyl-9',10'-dihydro-1'H-spiro[bicyclo[3.1.0]hexane-2,3'-imidazo[5,1-a][2,6]naphthyridine]-1',5',7'(2'H,8'H)-trione evel at 2 mg/kg, po by LC-MS/MS method. In kind it is ADME, organism-based, Canis lupus familiaris. On the set-up: dose 2 mg/kg, route oral, time infinity. Conditions: in vivo; call rule not given here. In outline: (§2)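 Oral rising-dose studies were run in beagle dogs with prodrugs, at doses normalized to account for the promoiety so that they give the actual parent dose administered. The read-out was plasma exposure (AUC) of the parent compound.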

Data set [4] can be described thus: AUC (0 to infinity) in jugular vein of portal vein-cannulated beagle dog assessed as (1R,2S,5R)-8'-(3-chloro-4-fluorobenzyl)-6'-hydroxy-1-(hydroxymethyl)-2'-methyl-9',10'-dihydro-1'H-spiro[bicyclo[3.1.0]hexane-2,3'-imidazo[5,1-a][2,6]naphthyridine]-1',5',7'(2'H,8'H)-trione level at 10 mg/kg, po by LC-MS/MS method. In kind it is ADME, organism-based, Canis lupus familiaris. The conditions noted are these: in vivo. On the set-up: dose 10 mg/kg, time infinity, route oral. The method in brief: as §1

Data set [5] is described as follows: Solubility in FaSSiF at pH 6.5 at room temperature incubated for 4 hrs. In kind it is physicochemical.
A short description of data set [6]: Permeability in MDCK2 cells at 1 uM incubated for 3 hrs by LC-MS/MS method. In kind it is ADME, cell-based, Canis lupus familiaris, MDCK-II. Conditions: dog, MDCK; read-out: permeability.
Data set [7] is described as follows: Stability in SGF at pH 1.8 at 37 °C incubated for 4 hrs.
Data set [8] in a line: Permeability in LLC-PK1 cells at 1 uM incubated for 3 hrs by LC-MS/MS method. The conditions noted are these: pig, read-out: permeability. In kind it is ADME, cell-based, Sus scrofa.
Data set [9] is described as follows: AUC (0 to infinity) in portal vein of portal vein-cannulated beagle dog assessed as (1R,2S,5R)-8'-(3-chloro-4-fluorobenzyl)-6'-hydroxy-1-(hydroxymethyl)-2'-methyl-9',10'-dihydro-1'H-spiro[bicyclo[3.1.0]hexane-2,3'-imidazo[5,1-a][2,6]naphthyridine]-1',5',7'(2'H,8'H)-trione level at 10 mg/kg, po by LC-MS/MS method. In kind it is ADME, organism-based, Canis lupus familiaris. On the set-up: dose 10 mg/kg, route oral, time infinity. Conditions: in vivo. The method in brief:
as §1

Data set [10] in a line: AUC (0 to infinity) in portal vein of portal vein-cannulated beagle dog at 10 mg/kg, po by LC-MS/MS method. In kind it is ADME, organism-based, Canis lupus familiaris. The arrangement: dose 10 mg/kg, time infinity, route oral. The method in brief:
as §1

The subject of data set [11] is Human immunodeficiency virus 1. Description: Antiviral activity against HIV1 infected in human MT4 cells expressing GFP incubated for 48 to 72 hrs in absence of 50% normal human serum by multiple round viral replication kinetics assay. In kind it is functional.
The test system of data set [12] is Canis familiaris. The experiment in a line: AUC (0 to infinity) in beagle dog assessed as (1R,2S,5R)-8'-(3-chloro-4-fluorobenzyl)-6'-hydroxy-1-(hydroxymethyl)-2'-methyl-9',10'-dihydro-1'H-spiro[bicyclo[3.1.0]hexane-2,3'-imidazo[5,1-a][2,6]naphthyridine]-1',5',7'(2'H,8'H)-trione level at 30 mg/kg, po by LC-MS/MS method. In kind it is ADME, organism-based, Canis lupus familiaris. The arrangement: dose 30 mg/kg, route oral, time infinity. Conditions: in vivo. In outline: as §2

Data set [13] has as its system Human immunodeficiency virus 1. Description: Resistance index, ratio of IC50 for antiviral activity against HIV1 expressing integrase E92Q mutant to IC50 for antiviral activity against HIV1 expressing wild type integrase. In kind it is functional. In outline:
(§3)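 Fold shift computed as the inflection point (IP) against mutant HIV-1 divided by the IP against wild-type virus. Both IPs come from a kinetic HIV replication (viral kinetics) potency assay run in 50% normal human serum (NHS).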

Data set [14] can be described thus: Solubility in SGF at pH 1.8 at room temperature incubated for 4 hrs. In kind it is physicochemical.
A short description of data set [15]: Volume of distribution at steady state in beagle dog at 0.5 mg/kg, iv by LC-MS/MS method. In kind it is ADME, organism-based, Canis lupus familiaris. Conditions: in vivo, read-out: Vdss.
Data set [16] can be described thus: Oral bioavailability in beagle dog at 1 mg/kg by LC-MS/MS method. In kind it is ADME, organism-based, Canis lupus familiaris. The conditions noted are these: in vivo.
Data set [17] is described as follows: Protein binding in human plasma at 2.5 uM incubated for 4 hrs by LC-MS/MS detection based equilibrium dialysis method. In kind it is ADME, cell-free. Conditions: read-out: PPB (converted).
Data set [18] is described as follows: Protein binding in beagle dog plasma at 2.5 uM incubated for 4 hrs by LC-MS/MS detection based equilibrium dialysis method. In kind it is ADME, cell-free, Canis lupus familiaris. Conditions: read-out: PPB (converted).
Data set [19] is described as follows: Half life in beagle dog at 0.5 mg/kg, iv by LC-MS/MS method. The conditions noted are these: in vivo.
The nature of data set [20]: AUC (0 to infinity) in beagle dog at 1 mg/kg, po by LC-MS/MS method. On the set-up: dose 1 mg/kg, route oral, time infinity. In kind it is ADME, organism-based, Canis lupus familiaris. Conditions: in vivo.
Data set [21] has as its system Human immunodeficiency virus 1. The experiment in a line: Antiviral activity against HIV1 infected in human MT4 cells expressing GFP incubated for 48 to 72 hrs in presence of 50% normal human serum by multiple round viral replication kinetics assay. In kind it is functional.
In data set [22] the target is Cytochrome P450 3A4 (Homo sapiens, UniProt P08684). Description: Time dependent inhibition of CYP3A4 (unknown origin). In kind it is ADME.
For data set [23], the system named is Human immunodeficiency virus 1. The experiment in a line: Resistance index, ratio of IC50 for antiviral activity against HIV1 expressing integrase Y143R mutant to IC50 for antiviral activity against HIV1 expressing wild type integrase. In kind it is functional. The method in brief: as §3
Data set [24] can be described thus: Plasma clearance in beagle dog at 0.5 mg/kg, iv by LC-MS/MS method. In kind it is ADME, organism-based, Canis lupus familiaris.
Data set [25] relates to Human immunodeficiency virus 1. Description: Resistance index, ratio of IC50 for antiviral activity against HIV1 expressing integrase Q148R mutant to IC50 for antiviral activity against HIV1 expressing wild type integrase. In kind it is functional. In outline: as §3
The subject of data set [26] is Canis familiaris. Description: AUC (0 to infinity) in beagle dog assessed as (1R,2R,5S)-8'-(3-chloro-4-fluorobenzyl)-6'-hydroxy-2'-((S)-2-hydroxypropyl)-9',10'-dihydro-1'H-spiro[bicyclo[3.1.0]hexane-2,3'-imidazo[5,1-a][2,6]naphthyridine]-1',5',7'(2'H,8'H)-trione level at 100 mg/kg, po by LC-MS/MS method. In kind it is ADME, organism-based, Canis lupus familiaris. On the set-up: dose 100 mg/kg, time infinity, route oral. The conditions noted are these: in vivo. The method in brief: as §2

The subject of data set [27] is Canis familiaris. Description: AUC (0 to infinity) in beagle dog assessed as (1R,2R,5S)-8'-(3-chloro-4-fluorobenzyl)-6'-hydroxy-2'-((S)-2-hydroxypropyl)-9',10'-dihydro-1'H-spiro[bicyclo[3.1.0]hexane-2,3'-imidazo[5,1-a][2,6]naphthyridine]-1',5',7'(2'H,8'H)-trione level at 2 mg/kg, po by LC-MS/MS method. In kind it is ADME, organism-based, Canis lupus familiaris. The arrangement: dose 2 mg/kg, time infinity, route oral. Conditions: in vivo. The method in brief:
as §2

Data set [28] in a line: AUC (0 to infinity) in portal vein of portal vein-cannulated beagle dog assessed as (1R,2R,5S)-8'-(3-chloro-4-fluorobenzyl)-6'-hydroxy-2'-((S)-2-hydroxypropyl)-9',10'-dihydro-1'H-spiro[bicyclo[3.1.0]hexane-2,3'-imidazo[5,1-a][2,6]naphthyridine]-1',5',7'(2'H,8'H)-trione level at 10 mg/kg, po by LC-MS/MS method. In kind it is ADME, organism-based, Canis lupus familiaris. On the set-up: dose 10 mg/kg, route oral, time infinity. The conditions noted are these: in vivo. In outline:
as §1

For data set [29], the system named is Canis familiaris. Description: AUC (0 to infinity) in beagle dog assessed as (1R,2R,5S)-8'-(3-chloro-4-fluorobenzyl)-6'-hydroxy-2'-((S)-2-hydroxypropyl)-9',10'-dihydro-1'H-spiro[bicyclo[3.1.0]hexane-2,3'-imidazo[5,1-a][2,6]naphthyridine]-1',5',7'(2'H,8'H)-trione level at 10 mg/kg, po by LC-MS/MS method. In kind it is ADME, organism-based, Canis lupus familiaris. On the set-up: dose 10 mg/kg, time infinity, route oral. Conditions: in vivo. The method in brief:
as §2

A short description of data set [30]: AUC (0 to infinity) in jugular vein of portal vein-cannulated beagle dog assessed as (1R,2R,5S)-8'-(3-chloro-4-fluorobenzyl)-6'-hydroxy-2'-((S)-2-hydroxypropyl)-9',10'-dihydro-1'H-spiro[bicyclo[3.1.0]hexane-2,3'-imidazo[5,1-a][2,6]naphthyridine]-1',5',7'(2'H,8'H)-trione level at 10 mg/kg, po by LC-MS/MS method. The arrangement: dose 10 mg/kg, route oral, time infinity. In kind it is ADME, organism-based, Canis lupus familiaris. The conditions noted are these: in vivo. In outline: as §1

Structures are written as SMILES. Converted amounts (≈) assume the structure as drawn.

Sequence of Cytochrome P450 3A4 (P08684 whole entry): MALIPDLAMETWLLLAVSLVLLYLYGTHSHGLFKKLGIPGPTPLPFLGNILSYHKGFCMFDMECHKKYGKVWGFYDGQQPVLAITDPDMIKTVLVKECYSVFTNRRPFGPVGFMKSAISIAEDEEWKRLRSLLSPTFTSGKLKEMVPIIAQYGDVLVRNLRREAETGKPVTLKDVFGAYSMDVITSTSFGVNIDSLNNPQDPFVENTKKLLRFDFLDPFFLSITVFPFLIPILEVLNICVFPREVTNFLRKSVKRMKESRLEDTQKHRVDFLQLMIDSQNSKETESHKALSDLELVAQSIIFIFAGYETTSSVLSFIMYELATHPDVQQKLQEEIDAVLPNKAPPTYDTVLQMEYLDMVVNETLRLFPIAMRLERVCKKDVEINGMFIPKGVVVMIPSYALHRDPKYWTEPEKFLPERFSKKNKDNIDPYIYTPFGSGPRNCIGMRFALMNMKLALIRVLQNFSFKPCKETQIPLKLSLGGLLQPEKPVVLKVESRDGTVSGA

With `CC(C)OC(=O)OCOc1c2c(c3n(c1=O)[C@]1(CC[C@@H]4C[C@@]41CO)N(C)C3=O)CCN(Cc1ccc(F)c(Cl)c1)C2=O`, the amount remaining at 4 h in data set [1] and in [7] was above 98% throughout. The results for the AUC(0-inf) in data set [2] and in data set [10] were 0.037 µM·h and 2.55 µM·h, respectively. Also, the AUC was 5 µM·h in [3], 30.4 µM·h in data set [4], 27.3 µM·h in [9] and 284 µM·h in [12]. Moreover, the concentration in solution in data set [5] (solubility at 4 h) was 500 µg/mL (≈ 828 µM). Moreover, the Papp at 3 h, 1 µM in data set [6] is 19.7 ×10⁻⁶ cm/s; in data set [8], 26.5 ×10⁻⁶ cm/s. In data set [11], this compound came in with an IP of 16 nM.
For the compound `CN1C(=O)c2c3c(c(O)c(=O)n2[C@]12CC[C@@H]1C[C@@]12CO)C(=O)N(Cc1ccc(F)c(Cl)c1)CC3`, the “Ratio IC50” value in [13], in data set [23] and in data set [25] was 1 throughout. Besides, the solubility at 4 h was found to be 17 µg/mL (≈ 34.8 µM) in data set [14] and 30 µg/mL (≈ 61.5 µM) in data set [5]. Moreover, the Vd in data set [15] was 0.4 L/kg. For the same compound, the bioavailability in data set [16] stood at 26%. Moreover, the fraction unbound at 4 h, 2.5 µM was 0.02 in data set [17] and 0.014 in data set [18]. Besides, in data set [3], the AUC turned out to be 8 µM·h. The Papp at 3 h, 1 µM in [6] is 8.4 ×10⁻⁶ cm/s; in [8] it was 6.7 ×10⁻⁶ cm/s. The half-life in [19] is 5 h. The AUC(0-inf) in [20] was 4.9 µM·h. Further, the results for the IP in [21] and in [11] were 32 nM and 3 nM, respectively. In [22], the TDI result was “Not Active”. This compound yielded a clearance in data set [24] of 1.9 mL/min/kg.
Turning to `Cc1nnc(C(=O)NC(C)(C)c2nc(C(=O)NCc3ccc(F)cc3)c(O)c(=O)n2C)o1`, the IP in data set [21] worked out at 53 nM; in data set [11], 9 nM.
Consider `CC(C)OC(=O)OCOc1c2c(c3n(c1=O)[C@@]1(CC[C@H]4C[C@H]41)N(C[C@H](C)OP(=O)(O)O)C3=O)CCN(Cc1ccc(F)c(Cl)c1)C2=O`, for which the amount remaining at 4 h in data set [1] and in data set [7] was above 98% each time. Moreover, the solubility at 4 h in data set [5] is above 2000 µg/mL. Also, the AUC in data set [26] is 570 µM·h. This compound displayed an IP in [11] above 4200 nM.
For the compound `CC(C)OC(=O)OCOc1c2c(c3n(c1=O)[C@@]1(CC[C@H]4C[C@H]41)N(C[C@H](C)O)C3=O)CCN(Cc1ccc(F)c(Cl)c1)C2=O`, the amount remaining at 4 h in data set [1] and in data set [7] was above 98% in each case. The AUC(0-inf) in data set [2] was determined as 0.034 µM·h; in [10], 1.12 µM·h. Also, the AUC worked out at 23 µM·h in data set [27], 23.9 µM·h in [28], 128 µM·h in data set [29] and 33.9 µM·h in data set [30]. Moreover, the solubility at 4 h in [5] was found to be 250 µg/mL (≈ 404 µM). Further, the Papp at 3 h, 1 µM in data set [6] stood at 23.5 ×10⁻⁶ cm/s; in data set [8], 26.7 ×10⁻⁶ cm/s. This compound also registered an IP in data set [11] of 178 nM.

The record behind these values is ChEMBL document CHEMBL3621084, “Discovery of 2-Pyridinone Aminals: A Prodrug Strategy to Advance a Second Generation of HIV-1 Integrase Strand Transfer Inhibitors” (J Med Chem, 2015).
